Assay results pooled from the literature.
Target: Dual specificity tyrosine-phosphorylation-regulated kinase 3 (DYRK3, Homo sapiens, UniProt O43781)
Sequence (O43781 1-588, as in one of the studies): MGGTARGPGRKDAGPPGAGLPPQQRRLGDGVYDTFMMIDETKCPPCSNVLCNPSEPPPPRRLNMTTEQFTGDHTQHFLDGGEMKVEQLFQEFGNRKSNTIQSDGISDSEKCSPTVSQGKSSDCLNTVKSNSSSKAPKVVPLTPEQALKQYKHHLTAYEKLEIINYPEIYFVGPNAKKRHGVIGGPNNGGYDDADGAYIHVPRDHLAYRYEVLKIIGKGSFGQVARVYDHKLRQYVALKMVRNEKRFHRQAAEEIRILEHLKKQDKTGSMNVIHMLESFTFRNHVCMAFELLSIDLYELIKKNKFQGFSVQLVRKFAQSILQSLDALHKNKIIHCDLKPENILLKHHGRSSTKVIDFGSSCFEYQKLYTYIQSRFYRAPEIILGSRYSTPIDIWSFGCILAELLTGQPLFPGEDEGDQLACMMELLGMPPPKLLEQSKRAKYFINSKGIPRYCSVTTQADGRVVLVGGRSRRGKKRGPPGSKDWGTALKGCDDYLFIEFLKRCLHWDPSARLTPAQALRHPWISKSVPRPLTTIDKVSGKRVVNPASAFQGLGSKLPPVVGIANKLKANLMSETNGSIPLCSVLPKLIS

With `COc1cc(-c2cc(-c3ccc(N4CCNCC4)cc3)cnc2C)cc(OC)c1OC` the inhibition was 1% (enzyme activity, inhibitor; 0.1 µM).
`O=C(O)c1ccc2c(c1)nc(Nc1ccc(F)c(Cl)c1)c1ncncc12` gave a remaining activity of 8% (enzyme activity, inhibitor, radiometric; 1 µM).
For `Cn1cnc(Br)c1C1=CN(c2ncnc3[nH]cnc23)CCS1`, the inhibition was 49.8% (enzyme activity, inhibitor, radiometric; 50 nM).
For `O=C(O)c1ccc2c(c1)nc(NCc1ccccc1)c1ccncc12`, the remaining activity was 21% (enzyme activity, inhibitor, radiometric; 1 µM).
With `CCCS(=O)(=O)Nc1ccc(F)c(C(=O)c2c[nH]c3ncc(-c4ccc(Cl)cc4)cc23)c1F` the inhibition was < 10% (enzyme activity, inhibitor; 1 µM).
With `O=C(O)c1ccc2c(c1)nc(NCCc1cccc(F)c1)c1ncncc12` the remaining activity was 17% (enzyme activity, inhibitor, radiometric; 1 µM).
`O=C1Nc2ccc(Cl)cc2C1=Cc1cc(Cl)c(O)c(Cl)c1` has a remaining signal of 91.8% (cell-free assay; 0.5 µM).
`Cc1cc(NC(=O)c2cccc3cc(-c4cccc5[nH]nc(N)c45)ccc23)ccc1F` has an activity vs control of 105% (enzyme activity, inhibitor; 0.1 µM).
For `COc1cc(Nc2cnc(C#N)c(O[C@H](C)CN(C)C)n2)ncc1-c1cnn(C)c1`, the remaining activity was 98% (enzyme activity, inhibitor, radiometric; 1 µM).
For `O=C1NC(=O)c2cc(Nc3ccc(F)cc3)c(Nc3ccc(F)cc3)cc21`, the remaining signal was 97.1% (cell-free assay; 0.5 µM).
The activity vs control of `COc1cc(/C=C/C(=O)CC(=O)/C=C/c2ccc(O)c(OC)c2)ccc1O` is reported as 11% (enzyme activity, inhibitor; 1 µM).
With `COc1cc2ncnc(Nc3ccc(Oc4ccccc4)cc3C)c2cc1OC` the inhibition was 1% (enzyme activity, inhibitor; 1 µM).
The remaining activity of `O=C(Nc1cnn(-c2csc(C(=O)NC3COC3)c2)c1)Nc1ccccc1Cl` is reported as 93.3% (enzyme activity, inhibitor; 5 µM).
For `COc1cccc(CCNc2nc3cc(C(=O)O)ccc3c3cnccc23)c1`, the remaining activity was 11% (enzyme activity, inhibitor, radiometric; 1 µM).
